Measured values published in ChEMBL document CHEMBL4732146, “Nitric oxide-donating and reactive oxygen species-responsive prochelators based on 8-hydroxyquinoline as anticancer agents” (Eur J Med Chem, 2021).
Activity calls are given as the source filed them. No cut-off for these calls is given here.

Assays:
SW1990 [1] = assay: Cytotoxicity against human SW1990 cells assessed as reduction in cell viability measured after 48 hrs in presence of CuCl2 by MTT assay; format: functional, cell-based; conditions: SW1990, 48 h
Procedure, shortened: (§1)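 Cells seeded 6 × 10⁴ per well, cultured 24 h at 37 °C under 5% CO₂, then exposed to compound for 48 h, with or without 50 µM CuCl₂ or FeCl₃ co-incubation. MTT added for 4 h at 37 °C, formazan dissolved in DMSO, A490 read. IC50 reported as mean (SD), n = 3.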

MCF7 [2] = assay: Cytotoxicity against human MCF7 cells assessed as reduction in cell viability at 10 to 20 uM measured after 48 hrs by MTT assay; format: functional, cell-based; conditions: dose 10-20 µM
Procedure, shortened: (§2)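 MTT assay with 48 h compound exposure at 10 or 20 µM. Cells seeded 6 × 10⁴ per well and grown 24 h beforehand. MTT 4 h, DMSO solubilisation, A490 read. Percent cell death given as mean ± SD, n = 3.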

HeLa [3] = assay: Cytotoxicity against human HeLa cells assessed as reduction in cell viability measured after 48 hrs in presence of CuCl2 by MTT assay; format: functional, cell-based
[4] = Drug metabolism in human PANC-1 cells assessed as nitric oxide release at 10 uM measured after 8 hrs by Griess assay; format: ADME, cell-based; conditions: panc-1, 8 h
Procedure, shortened: (§3)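 Cells exposed 8 h to 10 µM compound. Nitrite measured by Griess reagent kit at 540 nm against a NaNO₂ calibration curve. Mean ± SD, n = 3.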

HCT-116 [5] = assay: Cytotoxicity against human HCT-116 cells assessed as reduction in cell viability measured after 48 hrs in presence of FeCl3 by MTT assay; format: functional, cell-based; conditions: HCT-116, 48 h; procedure, shortened: as §1
A549 [6] = assay: Cytotoxicity against human A549 cells assessed as reduction in cell viability measured after 48 hrs in presence of CuCl2 by MTT assay; format: functional, cell-based; conditions: A549, 48 h
PANC-1 [7] = assay: Cytotoxicity against human PANC-1 cells assessed as reduction in cell viability at 20 uM measured after 48 hrs by MTT assay relative to control; format: functional; procedure, shortened: as §2
HepG2 [8] = assay: Cytotoxicity against human HepG2 cells assessed as reduction in cell viability measured after 48 hrs by MTT assay; format: functional, cell-based; conditions: HepG2, 48 h; procedure, shortened: as §1
PC-3 [9] = assay: Cytotoxicity against human PC-3 cells assessed as reduction in cell viability measured after 48 hrs in presence of CuCl2 by MTT assay; format: functional, cell-based; conditions: PC-3, 48 h; procedure, shortened: as §1
PANC-1 [10] = assay: Cytotoxicity against human PANC-1 cells assessed as reduction in cell viability measured after 48 hrs in presence of CuCl2 by MTT assay; format: functional, cell-based; conditions: PANC-1, 48 h; procedure, shortened: as §1
HCT-116 [11] = assay: Cytotoxicity against human HCT-116 cells assessed as reduction in cell viability measured after 48 hrs in presence of CuCl2 by MTT assay; format: functional, cell-based; conditions: HCT-116, 48 h; procedure, shortened: as §1
MCF7 [12] = assay: Cytotoxicity against human MCF7 cells assessed as reduction in cell viability measured after 48 hrs by MTT assay; format: functional, cell-based; conditions: MCF7, 48 h; procedure, shortened: as §1
[13] = Cytotoxicity against human H6C7 cells assessed as reduction in cell viability measured after 48 hrs by MTT assay; format: cell-based; conditions: H6C7, 48 h; procedure, shortened: as §1
MCF7 [14] = assay: Cytotoxicity against human MCF7 cells assessed as reduction in cell viability measured after 48 hrs in presence of CuCl2 by MTT assay; format: functional, cell-based; conditions: MCF7, 48 h; procedure, shortened: as §1
HepG2 [15] = assay: Cytotoxicity against human HepG2 cells assessed as reduction in cell viability measured after 48 hrs in presence of FeCl3 by MTT assay; format: functional, cell-based; conditions: HepG2, 48 h; procedure, shortened: as §1
PANC-1 [16] = assay: Cytotoxicity against human PANC-1 cells assessed as reduction in cell viability measured after 48 hrs in presence of FeCl3 by MTT assay; format: functional, cell-based; conditions: PANC-1, 48 h; procedure, shortened: as §1
MCF7 [17] = assay: Cytotoxicity against human MCF7 cells assessed as reduction in cell viability measured after 48 hrs in presence of FeCl3 by MTT assay; format: functional, cell-based; conditions: MCF7, 48 h; procedure, shortened: as §1
PANC-1 [18] = assay: Cytotoxicity against human PANC-1 cells assessed as reduction in cell viability measured after 48 hrs by MTT assay; format: functional, cell-based; conditions: PANC-1, 48 h; procedure, shortened: as §1
[19] = Drug metabolism in human SW1990 cells assessed as nitric oxide release at 10 uM measured after 8 hrs by Griess assay; format: ADME, cell-based; conditions: sw1990, 8 h; procedure, shortened: as §3
[20] = Cytotoxicity against human RWPE2 cells assessed as reduction in cell viability measured after 48 hrs by MTT assay; format: cell-based; conditions: RWPE2, 48 h; procedure, shortened: as §1
[21] = Metal chelating activity assessed as compound-Fe3+ complex formation measured after 40 mins by calcein dye based fluorescence assay; conditions: dose 10-50 µM
Procedure, shortened: (§4)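 Calcein (10 µM) in 50 mM HEPES was quenched by 10 µM CuCl₂ (or FeCl₃ for the Fe³⁺ arm). Chelator was added from DMSO stock to a final 10 or 50 µM and incubated 40 min at room temperature. Recovery rate was calculated from fluorescence (λex 485 / λem 520 nm); n = 3.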

HepG2 [22] = assay: Cytotoxicity against human HepG2 cells assessed as reduction in cell viability at 10 to 20 uM measured after 48 hrs by MTT assay; format: functional, cell-based; conditions: dose 10-20 µM; procedure, shortened: as §2
PANC-1 [23] = assay: Cytotoxicity against human PANC-1 cells assessed as reduction in cell viability at 10 uM measured after 48 hrs by MTT assay; format: functional, cell-based; procedure, shortened: as §2
A549 [24] = assay: Cytotoxicity against human A549 cells assessed as reduction in cell viability measured after 48 hrs in presence of FeCl3 by MTT assay; format: functional, cell-based; conditions: A549, 48 h
[25] = Metal chelating activity assessed as compound-Cu2+ complex formation measured after 40 mins by calcein dye based fluorescence assay; conditions: dose 10-50 µM; procedure, shortened: as §4
SW1990 [26] = assay: Cytotoxicity against human SW1990 cells assessed as reduction in cell viability measured after 48 hrs in presence of FeCl3 by MTT assay; format: functional, cell-based; conditions: SW1990, 48 h; procedure, shortened: as §1
HepG2 [27] = assay: Cytotoxicity against human HepG2 cells assessed as reduction in cell viability measured after 48 hrs in presence of CuCl2 by MTT assay; format: functional, cell-based; conditions: HepG2, 48 h; procedure, shortened: as §1
PC-3 [28] = assay: Cytotoxicity against human PC-3 cells assessed as reduction in cell viability measured after 48 hrs by MTT assay; format: functional, cell-based; conditions: PC-3, 48 h; procedure, shortened: as §1
A549 [29] = assay: Cytotoxicity against human A549 cells assessed as reduction in cell viability at 10 to 20 uM measured after 48 hrs by MTT assay; format: functional, cell-based; conditions: dose 10-20 µM
SW1990 [30] = assay: Cytotoxicity against human SW1990 cells assessed as reduction in cell viability measured after 48 hrs by MTT assay; format: functional, cell-based; conditions: SW1990, 48 h; procedure, shortened: as §1
HeLa [31] = assay: Cytotoxicity against human HeLa cells assessed as reduction in cell viability measured after 48 hrs in presence of FeCl3 by MTT assay; format: functional, cell-based
HeLa [32] = assay: Cytotoxicity against human HeLa cells assessed as reduction in cell viability at 10 to 20 uM measured after 48 hrs by MTT assay; format: functional, cell-based; conditions: dose 10-20 µM
HeLa [33] = assay: Cytotoxicity against human HeLa cells assessed as reduction in cell viability measured after 48 hrs by MTT assay; format: functional, cell-based
A549 [34] = assay: Cytotoxicity against human A549 cells assessed as reduction in cell viability measured after 48 hrs by MTT assay; format: functional, cell-based; conditions: A549, 48 h
PC-3 [35] = assay: Cytotoxicity against human PC-3 cells assessed as reduction in cell viability measured after 48 hrs in presence of FeCl3 by MTT assay; format: functional, cell-based; conditions: PC-3, 48 h; procedure, shortened: as §1
HCT-116 [36] = assay: Cytotoxicity against human HCT-116 cells assessed as reduction in cell viability measured after 48 hrs by MTT assay; format: functional, cell-based; conditions: HCT-116, 48 h; procedure, shortened: as §1
SW1990 [37] = assay: Induction of apoptosis in human SW1990 cells at 12 uM measured after 24 hrs by Annexin V-FITC/propidium iodide staining based flow cytometry; format: functional, cell-based
Procedure, shortened: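 SW1990 cells seeded 5 × 10⁵ per well and grown 24 h, then treated 24 h at 8 or 12 µM. Optional 1 h pretreatment with 20 mM NAC or 50 µM carboxyl-PTIO before 12 µM treatment. Cells stained with annexin V-FITC 15 min and PI 5 min at room temperature in the dark, then analysed by flow cytometry. Mean ± SD, n = 3.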

SW1990 [38] = assay: Cytotoxicity against human SW1990 cells assessed as reduction in cell viability at 10 to 20 uM measured after 48 hrs by MTT assay; format: functional, cell-based; conditions: dose 10-20 µM; procedure, shortened: as §2
[39] = Stability of compound in pH 5 PBS buffer measured after 5 to 24 hrs by RP-HPLC analysis; format: physicochemical; conditions: time 5-24 hrs
Procedure, shortened: (§5)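 Compound (1 µM) stirred at 37 °C either in PBS (pH 5.0, 7.4 or 10.0) containing 5% DMSO or in DMEM with 10% FBS. Aliquots were analysed by RP-HPLC (0.1% TFA water/methanol gradient, 256 nm) for remaining intact compound, up to 24 h.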

[40] = Stability of compound in DMEM with 10% fetal bovine serum measured after 5 to 24 hrs by RP-HPLC analysis; format: cell-free; conditions: time 5-24 hrs; procedure, shortened: as §5
[41] = Stability of compound in pH 7.4 PBS buffer measured after 5 to 24 hrs by RP-HPLC analysis; format: physicochemical; conditions: time 5-24 hrs; procedure, shortened: as §5
[42] = Stability of compound in pH 10 PBS buffer measured after 5 to 24 hrs by RP-HPLC analysis; format: physicochemical; conditions: time 5-24 hrs; procedure, shortened: as §5

SMILES	Activity [21]	Activity [25]	IC50 (SW1990 [1]) [µM]	Activity (MCF7 [2])	Activity (PANC-1 [7])	IC50 (PANC-1 [10]) [µM]	IC50 [13] [µM]	IC50 (PANC-1 [16]) [µM]	IC50 (PANC-1 [18]) [µM]	IC50 [20] [µM]	Activity (HepG2 [22])	Activity (PANC-1 [23])	IC50 (SW1990 [26]) [µM]	Activity (A549 [29])	IC50 (SW1990 [30]) [µM]	Activity (HeLa [32])	other results
O=C(NCCCOc1no[n+]([O-])c1S(=O)(=O)c1ccccc1)c1ccc2cccc(OCc3ccccc3)c2n1	–	–	–	–	–	–	–	–	–	–	–	–	–	–	–	–	Activity (SW1990 [37]): Active; Activity (SW1990 [38]): inactive
O=C(c1ccc2cccc(OCc3ccc(B(O)O)cc3)c2n1)N1CCC(Oc2no[n+]([O-])c2S(=O)(=O)c2ccccc2)CC1	–	–	3.05	–	–	2.69	> 50	20.5	16.6	30.1	–	–	18.7	–	12.9	–	Stabilty [39]: Stable; Stability [40]: Stable; Stabilty [41]: Stable; Stabilty [42]: Stable

Continued, in another order:

Activity [21]	Activity [25]	SMILES	IC50 (SW1990 [1]) [µM]	Activity (MCF7 [2])	Activity (PANC-1 [7])	IC50 (PANC-1 [10]) [µM]	IC50 [13] [µM]	IC50 (PANC-1 [16]) [µM]	IC50 (PANC-1 [18]) [µM]	IC50 [20] [µM]	Activity (HepG2 [22])	Activity (PANC-1 [23])	IC50 (SW1990 [26]) [µM]	Activity (A549 [29])	IC50 (SW1990 [30]) [µM]	Activity (HeLa [32])	other results
Dose-dependent effect	Dose-dependent effect	O=C(c1ccc2cccc(O)c2n1)N1CCC(Oc2no[n+]([O-])c2S(=O)(=O)c2ccccc2)CC1	0.79	Active	82.3%	1.32	13.2	14.8	9.05	7.04	Active	Active	10.6	Active	6.59	Active	IC50 (HeLa [3]): 9.77 µM; Drug metabolism [4]: Metabolite_Detected; IC50 (HCT-116 [5]): 17.2 µM; IC50 (A549 [6]): 2.16 µM; IC50 (HepG2 [8]): 14.6 µM; IC50 (PC-3 [9]): 5.02 µM; IC50 (HCT-116 [11]): 3.29 µM; IC50 (MCF7 [12]): 15.4 µM; IC50 (MCF7 [14]): 3.07 µM; IC50 (HepG2 [15]): 19.9 µM; IC50 (MCF7 [17]): 17 µM; Drug metabolism [19]: Metabolite_Detected; IC50 (A549 [24]): 12.4 µM; IC50 (HepG2 [27]): 4.05 µM; IC50 (PC-3 [28]): 10.4 µM; IC50 (HeLa [31]): 37.9 µM; IC50 (HeLa [33]): 33.9 µM; IC50 (A549 [34]): 7.8 µM; IC50 (PC-3 [35]): 14.6 µM; IC50 (HCT-116 [36]): 11.2 µM
Dose-dependent effect	Dose-dependent effect	O=C(NCCOc1no[n+]([O-])c1S(=O)(=O)c1ccccc1)c1ccc2cccc(O)c2n1	–	Active	Active	–	–	–	–	–	Active	Active	–	Active	–	Active	–
Dose-dependent effect	Dose-dependent effect	O=C(/C=C\c1ccc2cccc(O)c2n1)N1CCN(CCOc2no[n+]([O-])c2S(=O)(=O)c2ccccc2)CC1	–	Active	Active	–	–	–	–	–	Active	Active	–	Active	–	Active	–
